The values below come from PubChem BioAssay.

Test [1] can be described thus: reduced viability of SK-BR-3 breast cancer cells – cell-based, 24 h, human, pilot screen (AID 572;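 active means viability at or below 10% of carrier control in both of two separate runs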;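 further: compound exposure lasted between 18 and 24 h rather than exactly 24 h; 100% = carrier-treated control wells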). The conditions noted are these: SK-BR-3 viability, CellTiter-Glo luminescence, at 10 µM, stronger effect = lower value. In general terms: ATP-based viability assays read luminescence as a measure of living cells.
Test [2] in a line: HUVEC growth inhibition – cell-based, human, primary screen (AID 575;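 active means viability at or below 30% in both replicate assays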;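 further: 100% = median of untreated cell wells with 0.1% DMSO on each plate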). The conditions noted are these: HUVEC proliferation, CellTiter-Glo luminescence, 72 h; at 10 µM; stronger effect = lower value. A digest of the protocol: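 system = HUVEC primary cells | amount = 1250 cells/well | buffer or medium = supplemented EBM, 2% fetal bovine serum | dosing = single-point 10 µM, DMSO 0.1% final | times = 72 h compound incubation | detection = CTG luminescence | read-out = % viability relative to median vehicle-well signal on each plate | control set = vehicle and MePR control wells | format = collagen-coated 384-well format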

Test [3] in a line: H69AR cell proliferation blockers – human, duplicate replicates, primary screen (AID 580;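 active means viability at or under a set limit in both replicates, limit being median viability minus 3 SD, cut at about 48% in these data, passing the limit was not always enough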;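 further: 100% = mean luminescence of untreated wells and 0% = no signal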). The conditions noted are these: H69AR lung tumor cells viability, ATP luminescence, 72 h; at 10 µM; stronger effect = lower value.
Test [4] can be described thus: yeast transport mutant growth inhibition pilot in 384-well plates, post-Golgi transport modulator project (AID 636; in the data active means inhibition above about 31%). Particulars: absorbance 615 nm, about 18 h, stronger effect = higher value.
Test [5] can be described thus: growth suppression of yeast trafficking mutant, preliminary HTS, modulators of trafficking downstream of Golgi apparatus project, 1536-format plate, OD 615 nm (AID 637). Particulars: yeast transport mutant growth, absorbance 615 nm, 18 h; stronger effect = higher value.
Test [6] in a line: MRP1 drug-resistance reversers in H69AR cells – cell-based, doxorubicin co-treatment, pilot screen (AID 601;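 active means viability loss from added drug above about 55%, and viability with drug at most 40%, in both replicates, limit read from the data, passing the limit was not always enough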). The conditions noted are these: CellTiter-Glo, 72 h, at 10 µM; for differential viability (reversal): stronger effect = higher value.
Setting [7] is: H69AR cells + 2 uM doxorubicin, measured here: viability with 2 uM doxorubicin, stronger effect = lower value.
[8] abbreviates: H69AR cells, compound alone cytotoxicity.

Calls of active or inactive are those of the source. Unless noted, no stated cut-off is given here; in the data, active means inhibition above about 30%; inactive means the rest.

Broadly, the viability is a read-out of living cells in per cent, often relative to untreated cells. The inhibition is the relative decrease from the control value, in per cent. Turning to `CCCNC(=O)c1cc(-c2ccco2)on1`, the viability in test [1] was 77% (inactive); in test [2] it was 88.3% (inactive); in test [3], 97.4% (inactive). The inhibition was -1.87% (inactive) in test [4] and 2.73% (inactive) in test [5].

Regarding `Cc1cccc(OCC(=O)Nc2cc(C)ccc2O)c1`, the viability was 105% (inactive) in test [1], 75.3% (inactive) in test [2], 51.4% in test [6] (setting [7]) and 37.4% in test [6] (setting [8]). Further, the differential viability (reversal) in test [6] (H69AR cells + 2 uM doxorubicin) was -14% (inactive). Also, the results for the inhibition in test [4] and in test [5] were -6.16% (inactive) and 0.18% (inactive), respectively.

Regarding `CC(=O)Nc1ccc(N=Cc2nc(-c3ccc(C)cc3)oc2O)cc1`, the viability in test [1] is 102% (inactive); in test [2] it was 96.2% (inactive); in test [3] it was 94.5% (inactive); in test [6] (setting [7]), 92.9%; in test [6] (setting [8]), 94.5%. Also, in test [6] (H69AR cells + 2 uM doxorubicin), the differential viability (reversal) is 1.61% (inactive). The inhibition in test [4] is 0% (inactive); in test [5], -1.8% (inactive).

Consider `O=C(Nc1cnn(C23CC4CC(CC(C4)C2)C3)c1)c1cnn2c(C(F)(F)F)cc(-c3ccco3)nc12`, for which the viability in test [1] is 95% (inactive); in test [2] it was 58% (inactive); in test [6] (setting [7]), 51.8%; in test [6] (setting [8]) it was 53.3%. For the same molecule, the differential viability (reversal) in test [6] (H69AR cells + 2 uM doxorubicin) is 1.52% (inactive). Also, the inhibition in test [4] was -0.82% (inactive); in test [5], 8.39% (inactive).

As for `O=C(Nc1ccc(-c2nc3ncccc3o2)cc1)c1ccc(Br)o1`, the viability in test [1] is 97% (inactive); in test [2] it was 104% (inactive); in test [6] (setting [7]), 53.2%; in test [6] (setting [8]) it was 49.2%. In test [6] (H69AR cells + 2 uM doxorubicin), the differential viability (reversal) was -4.05% (inactive). For the same molecule, the inhibition in test [4] was -2.13% (inactive); in test [5], -0.36% (inactive).

In the case of `CC(C)(C)OC(=O)N1CC=C2C(C#N)=C(N)C(C#N)(C#N)C(c3cccs3)C2C1` (configuration not stated), the viability in test [1] was 65% (inactive); in test [2], 53.9% (inactive); in test [6] (setting [7]), 57.8%; in test [6] (setting [8]) it was 52.8%. Besides, in test [6] (H69AR cells + 2 uM doxorubicin), the differential viability (reversal) was -5.04% (inactive). Besides, the values for the inhibition in test [4] and in test [5] were -1.92% (inactive) and -0.16% (inactive), respectively.

`O=C(CSc1nc2cc(S(=O)(=O)N3CCOCC3)ccc2o1)NC1CCCc2ccccc21` (configuration not stated): the viability in test [1] was 61% (inactive); in test [2] it was 84.7% (inactive); in test [6] (setting [7]), 74.4%; in test [6] (setting [8]), 70.2%. Also, the differential viability (reversal) in test [6] (H69AR cells + 2 uM doxorubicin) is -4.17% (inactive). Also, the figures for the inhibition in test [4] and in test [5] were -3.6% (inactive) and -5.82% (inactive), respectively.

On to `CN1CCN(c2ccc(Cl)cc2NC(=O)c2cccc(S(=O)(=O)N(C)C)c2)CC1`, for which the viability was 93% (inactive) in test [1], 71.6% (inactive) in test [2], 24.6% in test [6] (setting [7]) and 67.9% in test [6] (setting [8]). Moreover, the differential viability (reversal) in test [6] (H69AR cells + 2 uM doxorubicin) is 43.3% (inactive). Moreover, the values for the inhibition in test [4] and in test [5] were -5.47% (inactive) and 1.27% (inactive), respectively.

Turning to `COc1cc(NC(=O)c2ccco2)c(OC)cc1NC(=O)CCC(=O)Nc1cc(C)cc(C)c1`, the viability was 106% (inactive) in test [1], 42.5% (inactive) in test [2], 69.4% in test [6] (setting [7]) and 53.1% in test [6] (setting [8]). For the same molecule, the differential viability (reversal) in test [6] (H69AR cells + 2 uM doxorubicin) was -16.3% (inactive). Moreover, the inhibition in test [4] was -6.58% (inactive); in test [5] it was -0.95% (inactive).

Regarding `CSc1ccc(-c2cc(=O)c3ccccc3o2)cc1`, the viability in test [1] is 110% (inactive); in test [2], 48.1% (inactive); in test [6] (setting [7]), 73.6%; in test [6] (setting [8]), 56.9%. Besides, the differential viability (reversal) in test [6] (H69AR cells + 2 uM doxorubicin) is -16.6% (inactive). The inhibition in test [4] was -4.13% (inactive); in test [5], -4.55% (inactive).

With `CN(C)c1ccc(O)c2c1CC1CC3[C@@H](N(C)C)C(=O)C(C(N)=O)=C(O)[C@]3(O)C(=O)C1=C2O` (some centres not stated), the viability in test [1] was 92% (inactive); in test [2] it was 92.6% (inactive); in test [6] (setting [7]), 39.2%; in test [6] (setting [8]) it was 32.7%. The differential viability (reversal) in test [6] (H69AR cells + 2 uM doxorubicin) is -6.56% (inactive). The inhibition in test [4] was 2.73% (inactive); in test [5], 29.7% (inactive).

Turning to `CC[C@]1(O)CC2CN(CCc3c([nH]c4ccccc34)[C@@](C(=O)OC)(c3cc4c(cc3OC)N(C=O)[C@H]3[C@@](O)(C(=O)OC)[C@H](OC(C)=O)[C@]5(CC)C=CCN6CC[C@]43[C@@H]65)C2)C1` (some centres not stated), the viability is 104% (inactive) in test [1], 34.6% (inactive) in test [2], 53.5% in test [6] (setting [7]) and 26.5% in test [6] (setting [8]). Moreover, in test [6] (H69AR cells + 2 uM doxorubicin), the differential viability (reversal) was -27% (inactive). Moreover, the inhibition is -0.91% (inactive) in test [4] and -3.67% (inactive) in test [5].

Consider `COC1=CC(=O)CC(C)C12Oc1c(Cl)c(OC)cc(OC)c1C2=O` (configuration not stated), for which the viability in test [1] is 100% (inactive); in test [2], 62.8% (inactive); in test [6] (setting [7]) it was 50%; in test [6] (setting [8]) it was 18.1%. Besides, in test [6] (H69AR cells + 2 uM doxorubicin), the differential viability (reversal) was -31.8% (inactive). Further, the inhibition is -2.99% (inactive) in test [4] and -5.67% (inactive) in test [5].

On to `CCCCCC(=O)O[C@]1(C(C)=O)CC[C@H]2[C@@H]3CCC4=CC(=O)CC[C@]4(C)[C@H]3CC[C@@]21C`, for which the viability is 93% (inactive) in test [1], 4.16% (active) in test [2], 2.59% in test [6] (setting [7]) and 23.1% in test [6] (setting [8]). In addition, the differential viability (reversal) in test [6] (H69AR cells + 2 uM doxorubicin) is 20.6% (inactive). Further, the inhibition is 5.84% (inactive) in test [4] and -2% (inactive) in test [5].

For `N#Cc1cc2c(nc1SCC(=O)Nc1sc3c(c1C#N)CCC3)CCCCC2`, the viability was 82% (inactive) in test [1], 79.5% (inactive) in test [2], 57.4% in test [6] (setting [7]) and 40.9% in test [6] (setting [8]). Besides, in test [6] (H69AR cells + 2 uM doxorubicin), the differential viability (reversal) was -16.5% (inactive). Also, the results for the inhibition in test [4] and in test [5] were -7.84% (inactive) and -8.91% (inactive), respectively.

On to `O=C(CN1CCN(Cc2ccc3c(c2)OCO3)CC1)N1CCc2[nH]c3ccc(F)cc3c2C1`, for which the viability was 96% (inactive) in test [1], 58.8% (inactive) in test [2], 61.4% in test [6] (setting [7]) and 52.5% in test [6] (setting [8]). The differential viability (reversal) in test [6] (H69AR cells + 2 uM doxorubicin) is -8.87% (inactive). The inhibition is -2.13% (inactive) in test [4] and -6% (inactive) in test [5].

Regarding `CC(=O)O[C@@]12CO[C@@H]1C[C@H](O)[C@@]1(C)C(=O)[C@H](O)C3=C(C)[C@@H](OC(=O)[C@H](O)[C@@H](NC(=O)OC(C)(C)C)c4ccccc4)C[C@](O)([C@@H](OC(=O)c4ccccc4)[C@H]21)C3(C)C`, the viability in test [1] is 130% (inactive); in test [2], 40.7% (inactive); in test [6] (setting [7]), 98.8%; in test [6] (setting [8]), 19.2%. Also, the differential viability (reversal) in test [6] (H69AR cells + 2 uM doxorubicin) was -79.6% (inactive). The inhibition in test [4] is -4.03% (inactive); in test [5] it was -2.33% (inactive).

On to `Oc1c(I)cc(Cl)c2cccnc12`, for which the viability in test [1] is 84% (inactive); in test [2], 8.13% (active); in test [6] (setting [7]) it was 46.2%; in test [6] (setting [8]) it was 35.8%. The differential viability (reversal) in test [6] (H69AR cells + 2 uM doxorubicin) was -10.4% (inactive). In addition, the inhibition is 4.55% (inactive) in test [4] and 8.83% (inactive) in test [5].

For the molecule `COc1ccc2c(c1OC)C(=O)O[C@@H]2[C@H]1c2c(cc3c(c2OC)OCO3)CCN1C`, the viability in test [1] is 98% (inactive); in test [2] it was 80.8% (inactive); in test [6] (setting [7]), 84.1%; in test [6] (setting [8]), 31.9%. In test [6] (H69AR cells + 2 uM doxorubicin), the differential viability (reversal) was -52.2% (inactive). Further, the results for the inhibition in test [4] and in test [5] were -6.36% (inactive) and -3.5% (inactive), respectively.
